From ChEMBL document CHEMBL5376013, “Design, synthesis and biological evaluation of novel morpholinopyrimidine-5-carbonitrile derivatives as dual PI3K/mTOR inhibitors” (RSC Med Chem, 2024)

Tests used:
Type in all cases: functional
Conditions in all cases: read-out: GI
[1] = test system: NCI-H460; assay: Antitumor activity against human NCI-H460 cells assessed as growth inhibition at 10 uM relative to control
Outline: (§1)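 After drug addition, plates were incubated 48 h at 37 °C under 5% CO2. Adherent cells were fixed with cold TCA (10% final, 60 min, 4 °C) and suspension cells with 16% final TCA. Staining used 0.4% SRB in 1% acetic acid, solubilized in 10 mM trizma, read at A515. Percent growth was calculated from time-zero, control and treated absorbances.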

[2] = test system: OVCAR-3; assay: Antitumor activity against human OVCAR-3 cells assessed as growth inhibition at 10 uM relative to control; outline: as §1
[3] = test system: HCT-15; assay: Antitumor activity against human HCT-15 cells assessed as growth inhibition at 10 uM relative to control; outline: as §1
[4] = test system: SNB-75; assay: Antitumor activity against human SNB-75 cells assessed as growth inhibition at 10 uM relative to control
Outline: (§2)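 Drug exposure 48 h at 37 °C, 5% CO2. Adherent cells fixed with cold TCA (10% final), suspension cells with TCA (16% final). Stained with 0.4% SRB in 1% acetic acid, dissolved in 10 mM Tris, A515. Growth relative to time-zero and untreated control.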

[5] = test system: MOLT-4; assay: Antitumor activity against human MOLT-4 cells assessed as growth inhibition at 10 uM relative to control; outline: as §1
[6] = test system: LOX IMVI; assay: Antitumor activity against human LOX IMVI cells assessed as growth inhibition at 10 uM relative to control; outline: as §1
[7] = test system: HOP-92; assay: Antitumor activity against human HOP-92 cells assessed as growth inhibition at 10 uM relative to control; outline: as §1
[8] = test system: PC-3; assay: Antitumor activity against human PC-3 cells assessed as growth inhibition at 10 uM relative to control; outline: as §1
[9] = test system: NCI-H322M; assay: Antitumor activity against human NCI-H322M cells assessed as growth inhibition at 10 uM relative to control; outline: as §1
[10] = test system: 786-0; assay: Antitumor activity against human 786-0 cells assessed as growth inhibition at 10 uM relative to control; outline: as §1
[11] = test system: UACC-257; assay: Antitumor activity against human UACC-257 cells assessed as growth inhibition at 10 uM relative to control; outline: as §2
[12] = test system: HCT-116; assay: Antitumor activity against human HCT-116 cells assessed as growth inhibition at 10 uM relative to control; outline: as §1
[13] = test system: OVCAR-4; assay: Antitumor activity against human OVCAR-4 cells assessed as growth inhibition at 10 uM relative to control; outline: as §1
[14] = test system: SW-620; assay: Antitumor activity against human SW-620 cells assessed as growth inhibition at 10 uM relative to control; outline: as §2
[15] = test system: SK-MEL-28; assay: Antitumor activity against human SK-MEL-28 cells assessed as growth inhibition at 10 uM relative to control; outline: as §2
[16] = test system: OVCAR-8; assay: Antitumor activity against human OVCAR-8 cells assessed as growth inhibition at 10 uM relative to control; outline: as §1
[17] = test system: MDA-MB-231; assay: Antitumor activity against human MDA-MB-231 cells assessed as growth inhibition at 10 uM relative to control; outline: as §1
[18] = test system: T47D; assay: Antitumor activity against human T47D cells assessed as growth inhibition at 10 uM relative to control; outline: as §2
[19] = test system: SF-295; assay: Antitumor activity against human SF-295 cells assessed as growth inhibition at 10 uM relative to control; outline: as §1
[20] = test system: A498; assay: Antitumor activity against human A498 cells assessed as growth inhibition at 10 uM relative to control; outline: as §1
[21] = test system: HT-29; assay: Antitumor activity against human HT-29 cells assessed as growth inhibition at 10 uM relative to control; outline: as §1
[22] = test system: SN12C; assay: Antitumor activity against human SN12C cells assessed as growth inhibition at 10 uM relative to control; outline: as §2
[23] = test system: RXF 393; assay: Antitumor activity against human RXF 393 cells assessed as growth inhibition at 10 uM relative to control; outline: as §1
[24] = test system: HOP-62; assay: Antitumor activity against human HOP-62 cells assessed as growth inhibition at 10 uM relative to control; outline: as §1
[25] = test system: SF-268; assay: Antitumor activity against human SF-268 cells assessed as growth inhibition at 10 uM relative to control; outline: as §1
[26] = test system: U-251; assay: Antitumor activity against human U-251 cells assessed as growth inhibition at 10 uM relative to control; outline: as §2
[27] = test system: HL-60; assay: Antitumor activity against human HL-60 cells assessed as growth inhibition at 10 uM relative to control; outline: as §1
[28] = test system: CAKI-1; assay: Antitumor activity against human CAKI-1 cells assessed as growth inhibition at 10 uM relative to control; outline: as §1
[29] = test system: BT-549; assay: Antitumor activity against human BT-549 cells assessed as growth inhibition at 10 uM relative to control; outline: as §1
[30] = test system: COLO 205; assay: Antitumor activity against human COLO 205 cells assessed as growth inhibition at 10 uM relative to control; outline: as §1
[31] = test system: SK-MEL-5; assay: Antitumor activity against human SK-MEL-5 cells assessed as growth inhibition at 10 uM relative to control; outline: as §2
[32] = test system: NCI-H522; assay: Antitumor activity against human NCI-H522 cells assessed as growth inhibition at 10 uM relative to control; outline: as §1
[33] = test system: KM12; assay: Antitumor activity against human KM12 cells assessed as growth inhibition at 10 uM relative to control; outline: as §1
[34] = test system: SF-539; assay: Antitumor activity against human SF-539 cells assessed as growth inhibition at 10 uM relative to control; outline: as §1
[35] = test system: NCI-H226; assay: Antitumor activity against human NCI-H226 cells assessed as growth inhibition at 10 uM relative to control; outline: as §1
[36] = test system: M14; assay: Antitumor activity against human M14 cells assessed as growth inhibition at 10 uM relative to control; outline: as §1
[37] = test system: UO-31; assay: Antitumor activity against human UO-31 cells assessed as growth inhibition at 10 uM relative to control; outline: as §2
[38] = test system: SK-MEL-2; assay: Antitumor activity against human SK-MEL-2 cells assessed as growth inhibition at 10 uM relative to control; outline: as §1
[39] = test system: SK-OV-3; assay: Antitumor activity against human SK-OV-3 cells assessed as growth inhibition at 10 uM relative to control; outline: as §2
[40] = test system: DU-145; assay: Antitumor activity against human DU-145 cells assessed as growth inhibition at 10 uM relative to control; outline: as §1
[41] = test system: EKVX; assay: Antitumor activity against human EKVX cells assessed as growth inhibition at 10 uM relative to control; outline: as §1
[42] = test system: MDA-MB-468; assay: Antitumor activity against human MDA-MB-468 cells assessed as growth inhibition at 10 uM relative to control; outline: as §1
[43] = test system: MDA-MB-435; assay: Antitumor activity against human MDA-MB-435 cells assessed as growth inhibition at 10 uM relative to control; outline: as §1
[44] = test system: UACC-62; assay: Antitumor activity against human UACC-62 cells assessed as growth inhibition at 10 uM relative to control; outline: as §2
[45] = test system: IGROV-1; assay: Antitumor activity against human IGROV-1 cells assessed as growth inhibition at 10 uM relative to control; outline: as §1
[46] = test system: ACHN; assay: Antitumor activity against human ACHN cells assessed as growth inhibition at 10 uM relative to control; outline: as §1

N#Cc1c(-c2ccc(Cl)cc2)nc(N/N=C/c2cccc(Cl)c2)nc1N1CCOCC1
inhibition of growth at 10 µM [1]: < 1% | inhibition of growth at 10 µM [2]: 12.6% | inhibition of growth at 10 µM [3]: 64.6% | inhibition of growth at 10 µM [4]: 19.9% | inhibition of growth at 10 µM [5]: 46.7% | inhibition of growth at 10 µM [6]: 14.5% | inhibition of growth at 10 µM [7]: 10.7% | inhibition of growth at 10 µM [8]: 26.5% | inhibition of growth at 10 µM [9]: 11.2% | inhibition of growth at 10 µM [10]: 29.9% | inhibition of growth at 10 µM [11]: 28.4% | inhibition of growth at 10 µM [12]: 29.2% | inhibition of growth at 10 µM [13]: < 1% | inhibition of growth at 10 µM [14]: 46.7% | inhibition of growth at 10 µM [15]: < 1% | inhibition of growth at 10 µM [16]: < 1% | inhibition of growth at 10 µM [17]: < 1% | inhibition of growth at 10 µM [18]: 23.4% | inhibition of growth at 10 µM [19]: < 1% | inhibition of growth at 10 µM [20]: 57.8% | inhibition of growth at 10 µM [21]: 59.6% | inhibition of growth at 10 µM [22]: < 1% | inhibition of growth at 10 µM [23]: < 1% | inhibition of growth at 10 µM [24]: < 1% | inhibition of growth at 10 µM [25]: < 1% | inhibition of growth at 10 µM [26]: < 1% | inhibition of growth at 10 µM [27]: 28.5% | inhibition of growth at 10 µM [28]: 20.8% | inhibition of growth at 10 µM [29]: < 1% | inhibition of growth at 10 µM [30]: 39% | inhibition of growth at 10 µM [31]: < 1% | inhibition of growth at 10 µM [32]: < 1% | inhibition of growth at 10 µM [33]: < 1% | inhibition of growth at 10 µM [34]: 20.9% | inhibition of growth at 10 µM [35]: 10.7% | inhibition of growth at 10 µM [36]: 15.4% | inhibition of growth at 10 µM [37]: 46.5% | inhibition of growth at 10 µM [38]: < 1% | inhibition of growth at 10 µM [39]: < 1% | inhibition of growth at 10 µM [40]: 24% | inhibition of growth at 10 µM [41]: 22.3% | inhibition of growth at 10 µM [42]: 14.9% | inhibition of growth at 10 µM [43]: < 1% | inhibition of growth at 10 µM [44]: < 1% | inhibition of growth at 10 µM [45]: 24.8% | inhibition of growth at 10 µM [46]: 25.7%

N#Cc1c(-c2ccc(Cl)cc2)nc(NN2C(=O)CCC2=O)nc1N1CCOCC1
inhibition of growth at 10 µM [1]: < 1% | inhibition of growth at 10 µM [2]: < 1% | inhibition of growth at 10 µM [3]: < 1% | inhibition of growth at 10 µM [4]: 33.9% | inhibition of growth at 10 µM [5]: < 1% | inhibition of growth at 10 µM [6]: < 1% | inhibition of growth at 10 µM [7]: < 1% | inhibition of growth at 10 µM [8]: < 1% | inhibition of growth at 10 µM [9]: < 1% | inhibition of growth at 10 µM [10]: < 1% | inhibition of growth at 10 µM [11]: < 1% | inhibition of growth at 10 µM [12]: < 1% | inhibition of growth at 10 µM [13]: < 1% | inhibition of growth at 10 µM [14]: < 1% | inhibition of growth at 10 µM [15]: < 1% | inhibition of growth at 10 µM [16]: < 1% | inhibition of growth at 10 µM [17]: < 1% | inhibition of growth at 10 µM [18]: < 1% | inhibition of growth at 10 µM [19]: < 1% | inhibition of growth at 10 µM [20]: < 1% | inhibition of growth at 10 µM [21]: < 1% | inhibition of growth at 10 µM [22]: < 1% | inhibition of growth at 10 µM [23]: < 1% | inhibition of growth at 10 µM [24]: < 1% | inhibition of growth at 10 µM [25]: < 1% | inhibition of growth at 10 µM [26]: < 1% | inhibition of growth at 10 µM [27]: < 1% | inhibition of growth at 10 µM [28]: < 1% | inhibition of growth at 10 µM [29]: < 1% | inhibition of growth at 10 µM [30]: < 1% | inhibition of growth at 10 µM [31]: < 1% | inhibition of growth at 10 µM [32]: 16% | inhibition of growth at 10 µM [33]: < 1% | inhibition of growth at 10 µM [34]: < 1% | inhibition of growth at 10 µM [35]: < 1% | inhibition of growth at 10 µM [36]: < 1% | inhibition of growth at 10 µM [37]: 12.5% | inhibition of growth at 10 µM [38]: < 1% | inhibition of growth at 10 µM [39]: < 1% | inhibition of growth at 10 µM [40]: < 1% | inhibition of growth at 10 µM [41]: < 1% | inhibition of growth at 10 µM [42]: < 1% | inhibition of growth at 10 µM [43]: < 1% | inhibition of growth at 10 µM [44]: < 1% | inhibition of growth at 10 µM [45]: < 1% | inhibition of growth at 10 µM [46]: < 1%
